The results in this text go back to PubChem BioAssay AID821 (SRMLSC, 2007).

The source made the active and inactive calls.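 How the source made its calls: active means compounds whose fitted half-maximal concentration for reducing fibroblast viability is 100 µM or lower; inactive means the rest.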

The nature of the assay: LL 47 lung fibroblast growth inhibition, concentration-response, selectivity test for endothelial growth inhibitor program, cellular, luminescent ATP readout (AID 821).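 Further: 100% = median of untreated cell-only wells and 0% = no luminescence.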 To be noted: LL 47 lung fibroblast viability, ATP luminescence; at 20 µM (top of the series). The gist of the method:
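assay system = LL 47 human lung fibroblasts | quantity = 1,150 cells per well | compound = dose series 0.039–20 µM final, 0.2% DMSO | incubation = overnight cell settling, then 72 h compound exposure at 37 °C | signal = CellTiter-Glo luminescence readout of viable cells | read-out basis = % viability versus median cell-only wells, four-parameter EC50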

With `Cc1ccc2[nH]c3c(NCc4ccco4)ncnc3c2c1`, the viability was 85.1% (inactive).
With `O=C(COC(=O)c1cccnc1Nc1cccc(C(F)(F)F)c1)NCc1ccc2c(c1)OCO2` the figure was 130% (inactive); with `Cc1nc2c(-c3ccccc3)c(C)[nH]n2c(=O)c1Cl`, 119% (inactive); with `c1ccc(-c2nccc(-c3ccc(-n4cnc5ccccc54)cc3)n2)cc1`, 115% (inactive).
As for `COc1ccc(CN2CCn3ncc(C(=O)Nc4cc(C)cc(C)c4)c3C2=O)cc1`, the viability is 105% (inactive).
Consider `COC(=O)c1cc(NC(=O)c2c(Cl)nc3sccn23)cc(C(=O)OC)c1`, for which the viability is 91.8% (inactive).
Then `CCOc1ccc(NS(=O)(=O)c2ccc(OCC(=O)NCCCOC)cc2)cc1`, with 93.1% (inactive); and `CCCOC(=O)c1ccc(Oc2cn[nH]c2-c2ccc(OCC)cc2O)cc1`, with 98.4% (inactive).
Then `CCOC(=O)c1c(CN2CCN(c3ccccc3)CC2)oc2ccc(O)cc12`, with 83.2% (inactive); and `CC(C)(C)n1cnc2cc(NS(=O)(=O)c3ccccc3)ccc21`, with 104% (inactive).
Consider `O=C(NCCC1=CCCCC1)C1CCN(Cc2cnn(-c3ccccc3)c2-n2cccc2)CC1`, for which the viability is 92.5% (inactive).
On to `CSc1nc2c(cnn2-c2ccc(C)c(C)c2)c(=O)[nH]1`, for which the viability is 93.2% (inactive).
Then `O=C1CCn2nc(-c3ccc(Cl)cc3)cc2N1`, with 104% (inactive).
Then `Cc1cccc(C)c1OCC(=O)N=Nc1c(O)[nH]c2ccc(Br)cc12`, with 104% (inactive); and `CC1(C)CC(=O)c2cc(C(=O)NCc3ccco3)c(=O)n(-c3ccc(Cl)cc3)c2C1`, with 105% (inactive).
With `CCOC(=O)c1ccc(NC(=O)CCc2nc(-c3cccc(C)c3)no2)cc1`, the viability was 107% (inactive).
As for `CCCCCn1c(CN2CCN(c3cc(Cl)ccc3C)CC2)nc2c1c(=O)[nH]c(=O)n2C`, the viability is 81.2% (inactive).
Turning to `Cc1nc(Nc2ccc3c(c2)OCCO3)c2nnn(Cc3ccccc3Cl)c2n1`, the viability is 102% (inactive).
Then `CCCCC[n+]1ccn(C2=C([O-])c3ccccc3C(=O)/C2=N\S(=O)(=O)c2ccccc2)c1`, with 86.4% (inactive).
`O=C1c2[nH]nc(-c3ccccc3O)c2C(c2cccc(Cl)c2)N1Cc1ccco1` (stereo not drawn): the viability was 98.4% (inactive).
In the case of `Cc1cccc(N2CCN(C(=O)c3ccc4nc(-c5ccco5)c(-c5ccco5)nc4c3)CC2C)c1` (stereo not drawn), the viability is 105% (inactive).
Take `O=C(Nc1cccc(-c2nc3ncccc3o2)c1)c1cc2ccccc2o1`: the viability is 116% (inactive).
`CCCN(CCO)Cc1cccc(Br)c1`: the viability was 97.9% (inactive).
Regarding `Cc1nn(-c2ccc(F)cc2)c(C)c1NS(=O)(=O)c1ccc(Cl)cc1`, the viability is 90.7% (inactive).
With `COc1cccc2c(C)nc(Nc3nc(CSc4nnc(C)s4)cc(=O)[nH]3)nc12` the figure was 117% (inactive); with `CC(=O)Oc1ccc(N(C(C)=O)S(=O)(=O)c2cccs2)c2ccccc12`, 95.7% (inactive); with `CCc1ccc(NC(=O)CCc2nc3cccnc3n2Cc2ccc(OC)cc2)cc1`, 90.2% (inactive).
As for `O=C(NCc1ccc2c(c1)OCO2)C1CCC(CNS(=O)(=O)c2cccc3nsnc23)CC1` (stereo not drawn), the viability was 106% (inactive).
As for `Cc1cc(S(=O)(=O)N2CCN(Cc3ccc4c(c3)OCO4)CC2)cc(C)c1N1CCCC1=O`, the viability is 100% (inactive).
For `CCn1c(SCC(=O)Nc2ccc3c(c2)oc2ccccc23)nnc1-c1ccc(N)cc1`, the viability was 97.6% (inactive).
Take `Cn1nnc(NC(=O)CSc2ccc(Cl)cc2)n1`: the viability is 125% (inactive).
Then `CCCCC(=O)O[C@H]1CC[C@H]2[C@@H]3CCc4cc(O)ccc4[C@H]3CC[C@]12C`, with 84% (inactive); and `Nc1nc(-c2ccccc2)cc(-c2ccccc2O)n1`, with 104% (inactive).
As for `COc1ccc(NC(=O)CSc2nnc(-c3cccs3)n2-c2ccccc2)cc1`, the viability was 105% (inactive).
Consider `COC(=O)C1=C(C)N=c2s/c(=C3\C(=O)Nc4ccccc43)c(=O)n2C1c1ccccc1` (stereo not drawn), for which the viability is 80.9% (inactive).
Then `Cc1ccc2nc(NC(=O)CSc3ncnc4c3oc3ccccc34)sc2c1`, with 113% (inactive); and `O=C(CSc1nnc(-c2cccs2)n1-c1ccccc1)Nc1ccccc1`, with 90.4% (inactive).
For the compound `Cn1c(=O)c2c(nc(Oc3ccc4c(c3)OCO4)n2Cc2ccc(Cl)cc2)n(C)c1=O`, the viability was 87.5% (inactive).
With `COc1ccccc1NC(=O)C1C2C=CC(O2)C1C(=O)O` (stereo not drawn) the figure was 100% (inactive); with `CCN(CC(O)Cn1c2ccccc2c2ccccc21)S(=O)(=O)c1ccc(C)cc1` (stereo not drawn), 96.4% (inactive).
With `COc1ccc(Cl)cc1C(=O)n1nc(C)cc1C`, the viability was 101% (inactive).
With `CC1CCCN(c2oc(-c3cccc4ccccc34)nc2C#N)C1` (stereo not drawn), the viability is 99.6% (inactive).
For `Cc1ccc2[nH]c(=O)c(C3C(C#N)=C(N)Oc4c3ccc3cccnc43)cc2c1` (stereo not drawn), the viability was 86.9% (inactive).
As to `c1cc2c3c(cccc3c1)NC1(CCCCCC1)N2`, the viability was 86.2% (inactive).
As to `Cc1nc2cc(N3CCCCC3)c(NC(=O)c3cccnc3)cc2c(=O)n1Cc1ccccc1`, the viability is 91.8% (inactive).
Then `COCCn1c(SCC(=O)Nc2ccc(NC(=O)c3ccco3)c(OC)c2)nc2ccccc2c1=O`, with 99.1% (inactive); and `N=c1nc(N)nc2n1NC(c1ccc(F)cc1)=CS2`, with 104% (inactive); and `CCOC(=O)c1c(C)[nH]c(C(=O)OC/C(O)=C(\C#N)c2nc3ccccc3[nH]2)c1C`, with 113% (inactive).
Regarding `CCOC(=O)c1ccc(NC(=O)c2c(C)[nH]c(C(=O)OCC)c2C)cc1`, the viability was 103% (inactive).
In the case of `CNC(=O)Cn1c(=O)n(C)c2ccccc21`, the viability was 107% (inactive).
With `CC1(C)Cc2c(C#N)c(N3CCN(C(=O)c4ccco4)CC3)nc(Cc3ccccc3)c2CO1` the figure was 87.4% (inactive); with `CCCc1ccc(Oc2c(-c3ccc(O)c(C)c3O)n[nH]c2C)cc1`, 97.3% (inactive).
On to `CCCOC(=O)c1ccc(Oc2cn[nH]c2-c2ccc(OC)cc2O)cc1`, for which the viability was 86.6% (inactive).
For `CCOC(=O)c1sc(NC(=O)CSc2nnnn2-c2ccc(C)cc2C)nc1C`, the viability is 81.2% (inactive).
Consider `O=C(CC1CCCCC1)c1c(O)c2ccccc2oc1=O`, for which the viability is 88.5% (inactive).
Then `CCC(C)[C@@H](NC(=O)OC(C)(C)C)c1nnc(S(=O)(=O)Cc2cccc(C)c2)o1` (stereo partly drawn), with 91.4% (inactive); and `CC(=O)Nc1ccc(S(=O)(=O)NC2=C(N3CCN(Cc4ccccc4)CC3)C(=O)c3ccccc3C2=O)cc1`, with 89.8% (inactive); and `CC(C)c1ccc(C2C3CSCC=C3C(C#N)=C(N)C2(C#N)C#N)cc1` (stereo not drawn), with 88.4% (inactive).
With `Cc1nn(CC(=O)Nc2ccc3c(c2)oc2ccccc23)c(=O)c2ccccc12` the figure was 105% (inactive); with `COc1ccc(NC(=O)CSc2nnc(CNC(=O)COc3ccc(Cl)cc3)o2)c(OC)c1`, 97% (inactive); with `OC(C#Cc1ccccn1)c1cccs1` (stereo not drawn), 98.2% (inactive).
Then `O/N=C1\CC/C(=N\O)c2nn(-c3ccccc3Cl)nc21`, with 87.3% (inactive); and `Cc1ccc(-n2c(SCC(=O)Nc3nccs3)nc3c(c2=O)SCC3)cc1`, with 107% (inactive); and `Cc1ccc(S(=O)(=O)c2c(C)nn(C(C)(C)C)c2OC(=O)c2cccs2)cc1`, with 104% (inactive).
Consider `Cc1nn(Cc2ccc(Cl)c(Cl)c2)c(C)c1NC(=O)c1cc(-c2ccc3c(c2)OCO3)on1`, for which the viability is 94.2% (inactive).
Then `COc1ccc2[nH]cc(C(=O)CN3CCN(C4CCCCC4)CC3)c2c1`, with 103% (inactive).
On to `CCOC(=O)N1CCN(c2ncnc3c2oc2nc(C(C)C)c4c(c23)CCC4)CC1`, for which the viability was 108% (inactive).
On to `Clc1ccc(-c2nc(NCCN3CCOCC3)c3ccccc3n2)cc1`, for which the viability was 83.1% (inactive).
`Cc1ccc2c(c1)c1c(n2CC(O)Cn2c(C)nc3ccccc32)/C(=N\O)CCC1` (stereo not drawn): the viability is 89.6% (inactive).
Turning to `Cc1ccccc1-c1nc(CN2CCC(C(=O)NCCC3=CCCCC3)CC2)c(C)o1`, the viability is 87.6% (inactive).
As to `N#Cc1nc(-c2ccc(OCc3ccccc3)cc2)oc1NCCCn1ccnc1`, the viability was 92.9% (inactive).
With `CCC(C)NC(=O)c1c(N)n(/N=C/c2ccccn2)c2nc3ccccc3nc12` (stereo not drawn) the figure was 116% (inactive); with `COc1ccc2[nH]cc(C(=O)CN3CCN(C(=O)c4ccco4)CC3)c2c1`, 108% (inactive).
`O=C(CC1SCCNC1=O)Nc1cc(Cl)cc(Cl)c1` (stereo not drawn): the viability is 100% (inactive).
Turning to `COCCn1c(C)cc(C(=O)CSc2nc3ccccc3o2)c1C`, the viability is 129% (inactive).
Then `Cc1cc(C)n(-c2nc(NCCCO)c3c4c(sc3n2)CCCC4)n1`, with 88.8% (inactive).
With `NC(=O)Cc1c[nH]c2cccc(O)c12` the figure was 111% (inactive).
With `COC(=O)c1sccc1NC(=O)c1ccc2c(c1)OCO2`, the viability is 103% (inactive).
With `C/C(=N\O)c1ccc2c3ccccc3n(C)c2c1` the figure was 111% (inactive); with `O=c1oc(-c2ccccc2F)nc2c1cnn2-c1ccccc1`, 105% (inactive); with `COc1ccc(OC)c(S(=O)(=O)N(C)CC(=O)N2CCN(c3ccc(F)cc3)CC2)c1`, 106% (inactive).
As for `OCCN1CCN(c2nc(-c3ccccc3)c3cc(Cl)ccc3n2)CC1`, the viability is 85% (inactive).
Then `O=C(Cc1sc(-c2ccccc2Cl)nc1-c1ccccc1)Nc1ccccc1`, with 99.7% (inactive).

One may read the viability as a read-out of living cells in per cent, often relative to untreated cells.
